Results from ChEMBL document CHEMBL4033772, “New Class of Antitrypanosomal Agents Based on Imidazopyridines” (ACS Med Chem Lett, 2017).
In brackets after ≈: the same amount, converted by molar mass. Activity calls are given as the source filed them. The rule behind the calls is not given here.

Legend:
Trypanosoma cruzi [1] = test: Antitrypanosomal activity against Trypanosoma cruzi Tulahuen amastigotes infected in mouse 3T3 cells after 6 days by beta galactosidase reporter asay; type: functional, cell-based; conditions: NIH3T3, 144 h
Trypanosoma cruzi [2] = test: Antitrypanosomal activity against bioluminescent PpyRE9h expressing Trypanosoma cruzi Tulahuen […] infected subcutaneously in BALB/c mouse assessed as suppression of Trypanosoma cruzi infection at 100 mg/kg, po qd administered for 5 days measured after 6 weeks by IVIS imaging analysis; type: functional, organism-based
[3] = Cytotoxicity against human CRL8155 cells after 48 hrs by Alamar Blue-based assay; type: cell-based; conditions: CRL8155, 48 h
How it was run: (§1)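 Cytotoxicity tested against human lymphoblasts CRL-8155 and hepatocytes HepG2. Highest concentration tested was 50 µM.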

HepG2 = test: Cytotoxicity against human HepG2 cells after 48 hrs by Alamar Blue-based assay; type: cell-based; conditions: HepG2, 48 h; how it was run: as §1
[4] = Selectivity ratio of EC50 for Trypanosoma cruzi Tulahuen amastigotes to EC50 for Trypanosoma brucei brucei BF427; type: functional
[5] = system: Trypanosoma brucei brucei; test: Antitrypanosomal activity against Trypanosoma brucei brucei BF427 after 48 hrs by Alamar Blue-based assay; type: functional; conditions: BF427, 48 h
[6] = Half life in mouse liver microsomes by LC-MS/MS method; type: ADME, microsome
How it was run: (§2)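 Incubation with mouse liver microsomes, run in duplicate. Testosterone and dextromethorphan included as controls in each assay.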

[7] = Solubility of the compound in HCl at pH 2.0 at 50 uM after overnight incubation by LC-MS/MS method; type: physicochemical
How it was run: (§3)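 Solubility measured at pH 7.4, 6.5 and 2.0.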

[8] = Solubility of the compound in PBS at pH 7.4 at 50 uM after overnight incubation by LC-MS/MS method; type: physicochemical; how it was run: as §3
[9] = Protein binding in Swiss Webster mouse plasma assessed as drug recovery at 2 uM by LC-MS/MS analysis; type: ADME, cell-free; conditions: read-out: Drug recovery
How it was run: (§4)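 Plasma protein binding measured in 100% mouse plasma, giving % recovery and % fraction unbound. Propranolol control included in every experiment.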

[10] = Fraction unbound in Swiss Webster mouse plasma at 2 uM by LC-MS/MS analysis; type: ADME, cell-free; how it was run: as §4
[11] = Solubility of the compound in PBS at pH 6.5 at 50 uM after overnight incubation by LC-MS/MS method; type: physicochemical; how it was run: as §3
Liver = test: Stability of the compound in mouse liver microsomes assessed as compound remaining by LC-MS/MS method; type: ADME, microsome; how it was run: as §2
[12] = Drug level in Swiss Webster mouse brain at 5 mg/kg, ip after 1 hr by LC-MS/MS analysis; type: ADME, organism-based; conditions: read-out: Drug uptake
How it was run: (§5)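 Mice in groups of three got a single 5 mg/kg ip dose. Animals were sacrificed 1 h postdose, and brain and plasma were collected for analysis. Brain:plasma ratio was calculated from the mean concentrations.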

[13] = Plasma concentration in Swiss Webster mouse at 5 mg/kg, ip after 1 hr by LC-MS/MS analysis; type: ADME, organism-based; how it was run: as §5
[14] = Ratio of drug level in Swiss Webster mouse brain to plasma at 5 mg/kg, ip measured after 1 hr by LC-MS/MS analysis; type: ADME, organism-based; conditions: read-out: BPR; how it was run: as §5

SMILES	EC50 (Trypanosoma cruzi [1])	EC90 (Trypanosoma cruzi [1])	Activity (Trypanosoma cruzi [2])	EC50 [3]	EC50 (HepG2)	Ratio EC50 [4]	EC50 [5]	EC90 [5]	half-life [6]	solubility at 50 µM [7]	solubility at 50 µM [8]	recovery at 2 µM [9]	fraction unbound at 2 µM [10]	solubility at 50 µM [11]	Stability (Liver)	concentration at 1 h [12]	concentration at 1 h [13]	Kp at 1 h [14]
O=C(Cn1ccnc1[N+](=O)[O-])NCc1ccccc1 [BENZNIDAZOLE]	690 nM	1360 nM	Active															
O=C(Nc1ccn2cc(-c3ccc(F)c(F)c3)nc2c1)N1CCCC1	2240 nM	2570 nM		> 50000 nM	> 50000 nM	7	320 nM	730 nM										
O=C(Nc1ccn2cc(-c3ccc(F)c(F)c3)nc2c1)c1cccnc1Cl	7340 nM	> 20000 nM		> 50000 nM	> 50000 nM		> 20000 nM	> 20000 nM										
COc1ccc2c(c1)[C@]13CCCC[C@@H]1[C@H](C2)N(C)CC3 [DEXTROMETHORPHAN]									0.0185 h									
O=C(Nc1ccn2cc(-c3cccc(F)c3)nc2c1)N1CCCCC1	3100 nM	4530 nM		> 50000 nM	> 50000 nM		970 nM	1480 nM										
C[C@]12CC[C@H]3[C@@H](CCC4=CC(=O)CC[C@@]43C)[C@@H]1CC[C@@H]2O [TESTOSTERONE]									0.0947 h									
Cc1noc(C)c1C(=O)Nc1ccn2cc(-c3ccc(F)c(F)c3)nc2c1	9060 nM	> 20000 nM		> 50000 nM	> 50000 nM		> 20000 nM	> 20000 nM										
O=C(Nc1ccn2cc(-c3cccc(F)c3F)nc2c1)N1CCCC1	1020 nM	1610 nM		> 50000 nM	> 50000 nM		580 nM	2760 nM										
O=C(Nc1ccn2cc(-c3cccc(F)c3)nc2c1)N1CC[C@H](F)C1	710 nM	880 nM		29700 nM	> 50000 nM		160 nM	820 nM	> 1 h	52 µM (≈ 17.8 µg/mL)	49.7 µM (≈ 17 µg/mL)	68.5%	0.03	43.8 µM (≈ 15 µg/mL)	84.5%			
O=C(Nc1ccn2cc(-c3cccc(F)c3F)nc2c1)N1CC[C@H](F)C1	940 nM	1360 nM		> 50000 nM	> 50000 nM		180 nM	920 nM	> 1 h	53.1 µM (≈ 19.1 µg/mL)	6.4 µM (≈ 2.31 µg/mL)	68.4%	0.026	6.8 µM (≈ 2.45 µg/mL)	86.3%			
O=C(Nc1ccn2cc(-c3ccccc3)nc2c1)N1CC[C@H](F)C1	1080 nM	1730 nM		44600 nM	> 50000 nM		620 nM	770 nM										
O=C(Nc1ccn2cc(-c3nccs3)nc2c1)N1CC[C@H](F)C1	> 20000 nM	> 20000 nM		> 50000 nM	> 50000 nM		> 20000 nM	> 20000 nM										
O=C(Nc1ccn2cc(-c3cccc(F)c3)nc2c1)N1CCCC1	2950 nM	6010 nM		> 50000 nM	> 50000 nM		730 nM	880 nM										
CCN(CC)CCCC(C)Nc1c2ccc(Cl)cc2nc2ccc(OC)cc12 (stereo unspecified) [QUINACRINE]				4230 nM														
CC(C)NCC(O)COc1cccc2ccccc12 (stereo unspecified) [PROPRANOLOL]												75.7%	0.114					
O=C(Nc1ccn2cc(-c3ccccc3)nc2c1)N1CCCCC1	2750 nM	12300 nM		> 50000 nM	> 50000 nM		2510 nM	4200 nM										
O=C(Nc1ccn2cc(-c3ccc(F)c(F)c3)nc2n1)N1CC[C@H](F)C1	2530 nM	> 20000 nM		> 50000 nM	> 50000 nM		> 20000 nM	> 20000 nM				49%	0.081	42 µM (≈ 15.2 µg/mL)				
O=C(Nc1ccn2cc(-c3ccc(F)c(F)c3)nc2c1)N1CC[C@H](F)C1	390 nM	600 nM		35300 nM	> 50000 nM		160 nM	310 nM	> 1 h	45.9 µM (≈ 16.5 µg/mL)	32.8 µM (≈ 11.8 µg/mL)	64.5%	0.04	49.9 µM (≈ 18 µg/mL)	100%	550 nM	4840 nM	0.114
Cn1nc(C(C)(C)C)cc1C(=O)Nc1cc2nc(-c3ccc(F)c(F)c3)cn2cn1	170 nM	640 nM		14500 nM	> 50000 nM		6990 nM	> 20000 nM	1 h	1.3 µM (≈ 0.534 µg/mL)	2.7 µM (≈ 1.11 µg/mL)	73.3%	0.007	7.6 µM (≈ 3.12 µg/mL)	47.1%			
O=C(Nc1ccn2cc(-c3ccc(F)c(F)c3)nc2c1)N1CCCCC1	2840 nM	4400 nM		47400 nM	> 50000 nM		1200 nM	1750 nM										
O=C(Nc1ccc2nc(-c3ccc(F)c(F)c3)cn2c1)N1CC[C@H](F)C1	9940 nM	> 20000 nM		> 50000 nM	> 50000 nM		> 20000 nM	> 20000 nM										
O=C(Nc1ccn2cc(-c3cccc(F)c3F)nc2c1)N1CCCCC1	1000 nM	1580 nM		> 50000 nM	> 50000 nM		720 nM	870 nM										
O=C(Nc1ccn2cc(-c3ccc(F)c(F)c3)nc2c1)c1cccnc1	6270 nM	> 20000 nM		> 50000 nM	> 50000 nM		6300 nM	> 20000 nM										
Cn1nc(C(C)(C)C)cc1C(=O)Nc1ccn2cc(-c3ccc(F)c(F)c3)nc2c1	570 nM	1520 nM		> 50000 nM	> 50000 nM		710 nM	> 20000 nM										
O=C(Nc1ccn2cc(-c3ccccc3)nc2c1)N1CCCC1	4460 nM	6440 nM		36000 nM	> 50000 nM		2230 nM	3270 nM										
N=C(N)c1ccc(OCCCCCOc2ccc(C(=N)N)cc2)cc1 [PENTAMIDINE]							2.16 nM	6.13 nM										
O=C(Nc1ccn2cc(-c3cccs3)nc2c1)N1CC[C@H](F)C1	2680 nM	3920 nM		> 50000 nM	> 50000 nM		1000 nM	2670 nM										
